Reference: ChEMBL document CHEMBL3860048 (J Med Chem, 2016)
Calls of active or inactive are those of the source. The calls are words filed in the database; no cut-off is given here. Where a SMILES comes first, the peptide text is derived from it. [ ]: non-standard residue; d: D form. Phe(4-Cl) = N[C@@H](Cc1ccc(Cl)cc1)C(=O)O; Phe(3-F) = N[C@@H](Cc1cccc(F)c1)C(=O)O; Phe(2-F) = N[C@@H](Cc1ccccc1F)C(=O)O; Arg(Me) = CNC(=N)NCCC[C@H](N)C(=O)O; Pip = O=C(O)[C@@H]1CCCCN1; NMeA = CN[C@@H](C)C(=O)O; Thz = O=C(O)[C@@H]1CSCN1; dNMeA = CN[C@H](C)C(=O)O; Aze = O=C(O)[C@@H]1CCN1; 2Abz = Nc1ccccc1C(=O)O; Aib = CC(C)(N)C(=O)O; azaGly = NNC(=O)O; βAla = NCCC(=O)O; Sar = CNCC(=O)O

What was measured:
[1] = target: KiSS-1 receptor (Rattus norvegicus, UniProt Q924U1); test: Agonist activity at rat KISS1R expressed in CHO/dhfr cells assessed as increase in intracellular Ca2+ levels measured for 180 secs by Fluo 3-AM dye based FLIPR assay; format: functional, cell-based
KiSS-1 receptor (Rattus norvegicus, UniProt Q924U1), sequence (Q924U1 whole entry): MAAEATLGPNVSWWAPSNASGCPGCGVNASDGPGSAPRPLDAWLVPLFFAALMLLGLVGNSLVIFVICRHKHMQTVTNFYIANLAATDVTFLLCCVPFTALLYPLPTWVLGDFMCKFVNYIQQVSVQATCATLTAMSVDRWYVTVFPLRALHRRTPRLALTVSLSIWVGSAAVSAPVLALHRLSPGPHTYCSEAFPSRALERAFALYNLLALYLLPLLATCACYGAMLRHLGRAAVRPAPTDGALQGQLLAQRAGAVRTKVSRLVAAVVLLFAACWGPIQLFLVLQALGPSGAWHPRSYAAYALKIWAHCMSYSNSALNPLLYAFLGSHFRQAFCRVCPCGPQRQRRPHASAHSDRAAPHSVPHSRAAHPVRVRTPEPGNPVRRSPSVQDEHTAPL

[2] = target: KiSS-1 receptor (Homo sapiens, UniProt Q969F8); test: Agonist activity at human KISS1R expressed in CHO/dhfr cells assessed as increase in intracellular Ca2+ levels measured for 180 secs by Fluo 3-AM dye based FLIPR assay; format: functional, cell-based
KiSS-1 receptor (Homo sapiens, UniProt Q969F8), sequence (Q969F8 whole entry): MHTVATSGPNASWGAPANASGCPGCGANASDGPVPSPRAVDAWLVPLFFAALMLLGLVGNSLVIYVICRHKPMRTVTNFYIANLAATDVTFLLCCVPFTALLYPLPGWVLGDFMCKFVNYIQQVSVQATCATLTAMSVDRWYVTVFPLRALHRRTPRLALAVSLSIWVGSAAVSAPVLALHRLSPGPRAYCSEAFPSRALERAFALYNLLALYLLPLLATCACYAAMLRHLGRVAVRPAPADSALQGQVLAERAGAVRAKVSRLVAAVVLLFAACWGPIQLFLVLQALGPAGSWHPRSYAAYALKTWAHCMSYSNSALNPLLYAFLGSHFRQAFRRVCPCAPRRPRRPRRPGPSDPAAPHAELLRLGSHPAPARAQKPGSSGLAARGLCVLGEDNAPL
Outline: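 CHO cells expressing human KISS1R; FLIPR recording of ligand-induced [Ca2+]i rise over time. Maximum response taken and expressed as percent of the response to a maximal concentration of metastin(45-54). EC50 = concentration giving half-maximal mobilization, from nonlinear regression of smoothed data. Reported as ratio to the metastin(45-54) EC50.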

[3] = tested on: Rattus norvegicus; test: Inhibition of testosterone levels in CD(SD) rat assessed as plasma testosterone level <0.04 ng/ml at 0.03 nmol/hr, sc administered continuously for 6 days through alzet osmotic pump measured after 6 days by radio-immunoassay; format: functional, organism-based

| Structure (SMILES) | EC50 [1] | EC50 [2] | inhibition [3] |
| --- | --- | --- | --- |
| CNC(=N)NCCC[C@H](NC(=O)[C@H](CC(C)C)NC(=O)NNC(=O)[C@H](Cc1ccccc1)NC(=O)[C@@H](NC(=O)[C@H](CC(N)=O)NC(=O)[C@@H](C)NC(=O)[C@@H](Cc1ccc(O)cc1)NC(C)=O)[C@@H](C)O)C(=O)N[C@@H](Cc1c[nH]c2ccccc12)C(N)=O | 16 nM | 2.7 nM |  |
| CNC(=N)NCCC[C@H](NC(=O)[C@H](CC(C)C)NC(=O)NNC(=O)[C@H](Cc1ccccc1)NC(=O)[C@@H](NC(=O)[C@H](CC(N)=O)NC(=O)[C@H](C)NC(=O)[C@@H](Cc1ccc(O)cc1)NC(C)=O)[C@@H](C)O)C(=O)N[C@@H](Cc1c[nH]c2ccccc12)C(N)=O | 6 nM | 1.2 nM |  |
| CNC(=N)NCCC[C@H](NC(=O)[C@H](CC(C)C)NC(=O)NNC(=O)[C@H](Cc1ccc(F)cc1)NC(=O)[C@@H](NC(=O)[C@H](CC(N)=O)NC(=O)[C@@H](Cc1c[nH]c2ccccc12)NC(=O)[C@@H](Cc1ccc(O)cc1)NC(C)=O)[C@@H](C)O)C(=O)N[C@@H](Cc1c[nH]c2ccccc12)C(N)=O | 4.7 nM | 1.9 nM | Active |
| CNC(=N)NCCC[C@H](NC(=O)[C@H](CC(C)C)NC(=O)NNC(=O)[C@H](Cc1ccccc1)NC(=O)[C@@H](NC(=O)[C@H](CC(N)=O)NC(=O)[C@@H]1Cc2ccccc2CN1C(=O)[C@@H](Cc1ccc(O)cc1)NC(C)=O)[C@@H](C)O)C(=O)N[C@@H](Cc1c[nH]c2ccccc12)C(N)=O | 7 nM | 0.49 nM |  |
| CNC(=N)NCCC[C@H](NC(=O)[C@H](CC(C)C)NC(=O)NNC(=O)[C@H](Cc1ccccc1)NC(=O)[C@@H](NC(=O)[C@H](CC(N)=O)NC(=O)[C@@H](CC(C)C)NC(=O)[C@@H](Cc1ccc(O)cc1)NC(C)=O)[C@@H](C)O)C(=O)N[C@@H](Cc1c[nH]c2ccccc12)C(N)=O | 12 nM | 2 nM | Active |
| CNC(=N)NCCC[C@H](NC(=O)[C@H](CC(C)C)NC(=O)NNC(=O)[C@H](Cc1ccccc1)NC(=O)[C@@H](NC(=O)[C@H](CC(N)=O)NC(=O)[C@H]1CCCN(C(=O)[C@@H](Cc2ccc(O)cc2)NC(C)=O)C1)[C@@H](C)O)C(=O)N[C@@H](Cc1c[nH]c2ccccc12)C(N)=O | 45 nM | 5.5 nM |  |
| CNC(=N)NCCC[C@H](NC(=O)[C@H](CC(C)C)NC(=O)NNC(=O)[C@H](Cc1cccc(F)c1)NC(=O)[C@@H](NC(=O)[C@H](CC(N)=O)NC(=O)CNC(=O)[C@@H](Cc1ccc(O)cc1)NC(C)=O)[C@@H](C)O)C(=O)N[C@@H](Cc1c[nH]c2ccccc12)C(N)=O (Ac-[dY]GNT[Phe(3-F)][azaGly]L[Arg(Me)]W-NH2) | 7.4 nM | 1.1 nM |  |
| CNC(=N)NCCC[C@H](NC(=O)[C@H](CC(C)C)NC(=O)NNC(=O)[C@H](Cc1cccc(F)c1)NC(=O)[C@@H](NC(=O)[C@H](CC(N)=O)NC(=O)[C@H](Cc1c[nH]c2ccccc12)NC(=O)[C@@H](Cc1ccc(O)cc1)NC(C)=O)[C@@H](C)O)C(=O)N[C@@H](Cc1c[nH]c2ccccc12)C(N)=O (Ac-[dY]WNT[Phe(3-F)][azaGly]L[Arg(Me)]W-NH2) | 1.2 nM | 0.073 nM |  |
| CNC(=N)NCCC[C@H](NC(=O)[C@H](CC(C)C)NC(=O)NNC(=O)[C@H](Cc1ccccc1)NC(=O)[C@@H](NC(=O)[C@H](CC(N)=O)NC(=O)c1ccccc1NC(=O)[C@@H](Cc1ccc(O)cc1)NC(C)=O)[C@@H](C)O)C(=O)N[C@@H](Cc1c[nH]c2ccccc12)C(N)=O (Ac-[dY][2Abz]NTF[azaGly]L[Arg(Me)]W-NH2) | 47 nM | 5.2 nM |  |
| CNC(=N)NCCC[C@H](NC(=O)[C@H](CC(C)C)NC(=O)NNC(=O)[C@H](Cc1ccccc1)NC(=O)[C@@H](NC(=O)[C@H](CC(N)=O)NC(=O)[C@@H]1CCCCN1C(=O)[C@@H](Cc1ccc(O)cc1)NC(C)=O)[C@@H](C)O)C(=O)N[C@@H](Cc1c[nH]c2ccccc12)C(N)=O (Ac-[dY][Pip]NTF[azaGly]L[Arg(Me)]W-NH2) | 17 nM | 2.8 nM |  |
| CNC(=N)NCCC[C@H](NC(=O)[C@H](CC(C)C)NC(=O)NNC(=O)[C@H](Cc1ccccc1)NC(=O)[C@@H](NC(=O)[C@H](CC(N)=O)NC(=O)[C@@H]1CSCN1C(=O)[C@@H](Cc1ccc(O)cc1)NC(C)=O)[C@@H](C)O)C(=O)N[C@@H](Cc1c[nH]c2ccccc12)C(N)=O (Ac-[dY][Thz]NTF[azaGly]L[Arg(Me)]W-NH2) | 23 nM | 2.3 nM |  |
| CNC(=N)NCCC[C@H](NC(=O)[C@H](CC(C)C)NC(=O)NNC(=O)[C@H](Cc1ccccc1)NC(=O)[C@@H](NC(=O)[C@H](CC(N)=O)NC(=O)[C@@H](C)N(C)C(=O)[C@@H](Cc1ccc(O)cc1)NC(C)=O)[C@@H](C)O)C(=O)N[C@@H](Cc1c[nH]c2ccccc12)C(N)=O (Ac-[dY][dNMeA]NTF[azaGly]L[Arg(Me)]W-NH2) | 7.3 nM | 1.8 nM |  |
| CNC(=N)NCCC[C@H](NC(=O)[C@H](CC(C)C)NC(=O)NNC(=O)[C@H](Cc1ccccc1F)NC(=O)[C@@H](NC(=O)[C@H](CC(N)=O)NC(=O)[C@@H](Cc1c[nH]c2ccccc12)NC(=O)[C@@H](Cc1ccc(O)cc1)NC(C)=O)[C@@H](C)O)C(=O)N[C@@H](Cc1c[nH]c2ccccc12)C(N)=O (Ac-[dY][dW]NT[Phe(2-F)][azaGly]L[Arg(Me)]W-NH2) | 1.8 nM | 0.65 nM |  |
| CNC(=N)NCCC[C@H](NC(=O)[C@H](CC(C)C)NC(=O)NNC(=O)[C@H](Cc1ccc(Cl)cc1)NC(=O)[C@@H](NC(=O)[C@H](CC(N)=O)NC(=O)[C@@H](Cc1c[nH]c2ccccc12)NC(=O)[C@@H](Cc1ccc(O)cc1)NC(C)=O)[C@@H](C)O)C(=O)N[C@@H](Cc1c[nH]c2ccccc12)C(N)=O (Ac-[dY][dW]NT[Phe(4-Cl)][azaGly]L[Arg(Me)]W-NH2) | 2.8 nM | 0.56 nM |  |
| CNC(=N)NCCC[C@H](NC(=O)[C@H](CC(C)C)NC(=O)NNC(=O)[C@H](Cc1ccccc1)NC(=O)[C@@H](NC(=O)[C@H](CC(N)=O)NC(=O)CCNC(=O)[C@@H](Cc1ccc(O)cc1)NC(C)=O)[C@@H](C)O)C(=O)N[C@@H](Cc1c[nH]c2ccccc12)C(N)=O (Ac-[dY][βAla]NTF[azaGly]L[Arg(Me)]W-NH2) | 11 nM | 3.3 nM |  |

More lines, main results first:

| EC50 [1] | EC50 [2] | Structure (SMILES) | inhibition [3] |
| --- | --- | --- | --- |
| 15 nM | 2.3 nM | CNC(=N)NCCC[C@H](NC(=O)[C@H](CC(C)C)NC(=O)NNC(=O)[C@H](Cc1ccccc1)NC(=O)[C@@H](NC(=O)[C@H](CC(N)=O)NC(=O)C1CN(C(=O)[C@@H](Cc2ccc(O)cc2)NC(C)=O)C1)[C@@H](C)O)C(=O)N[C@@H](Cc1c[nH]c2ccccc12)C(N)=O |  |
| 6.8 nM | 1.6 nM | CNC(=N)NCCC[C@H](NC(=O)[C@H](CC(C)C)NC(=O)NNC(=O)[C@H](Cc1ccccc1)NC(=O)[C@@H](NC(=O)[C@H](CC(N)=O)NC(=O)[C@H](CCCCN)NC(=O)[C@@H](Cc1ccc(O)cc1)NC(C)=O)[C@@H](C)O)C(=O)N[C@@H](Cc1c[nH]c2ccccc12)C(N)=O | Active |
| 11 nM | 2.8 nM | CNC(=N)NCCC[C@H](NC(=O)[C@H](CC(C)C)NC(=O)NNC(=O)[C@H](Cc1ccccc1)NC(=O)[C@@H](NC(=O)[C@H](CC(N)=O)NC(=O)[C@H](CCC(=O)O)NC(=O)[C@@H](Cc1ccc(O)cc1)NC(C)=O)[C@@H](C)O)C(=O)N[C@@H](Cc1c[nH]c2ccccc12)C(N)=O | Active |
| 110 nM | 5.8 nM | CNC(=N)NCCC[C@H](NC(=O)[C@H](CC(C)C)NC(=O)NNC(=O)[C@H](Cc1ccccc1)NC(=O)[C@@H](NC(=O)[C@H](CC(N)=O)NC(=O)[C@H]1CCCN1C(=O)[C@@H](Cc1ccc(O)cc1)NC(C)=O)[C@@H](C)O)C(=O)N[C@@H](Cc1c[nH]c2ccccc12)C(N)=O |  |
| 7 nM | 1.2 nM | CNC(=N)NCCC[C@H](NC(=O)[C@H](CC(C)C)NC(=O)NNC(=O)[C@H](Cc1cccc(F)c1)NC(=O)[C@@H](NC(=O)[C@H](CC(N)=O)NC(=O)C(C)(C)NC(=O)[C@@H](Cc1ccc(O)cc1)NC(C)=O)[C@@H](C)O)C(=O)N[C@@H](Cc1c[nH]c2ccccc12)C(N)=O (Ac-[dY][Aib]NT[Phe(3-F)][azaGly]L[Arg(Me)]W-NH2) |  |
| 16 nM | 1.9 nM | CNC(=N)NCCC[C@H](NC(=O)[C@H](CC(C)C)NC(=O)NNC(=O)[C@H](Cc1ccccc1)NC(=O)[C@@H](NC(=O)[C@H](CC(N)=O)NC(=O)[C@@H]1CCN1C(=O)[C@@H](Cc1ccc(O)cc1)NC(C)=O)[C@@H](C)O)C(=O)N[C@@H](Cc1c[nH]c2ccccc12)C(N)=O (Ac-[dY][Aze]NTF[azaGly]L[Arg(Me)]W-NH2) | Active |
| 43 nM | 4.4 nM | CNC(=N)NCCC[C@H](NC(=O)[C@H](CC(C)C)NC(=O)NNC(=O)[C@H](Cc1ccccc1)NC(=O)[C@@H](NC(=O)[C@H](CC(N)=O)NC(=O)[C@H](C)N(C)C(=O)[C@@H](Cc1ccc(O)cc1)NC(C)=O)[C@@H](C)O)C(=O)N[C@@H](Cc1c[nH]c2ccccc12)C(N)=O (Ac-[dY][NMeA]NTF[azaGly]L[Arg(Me)]W-NH2) |  |
| 20 nM | 4.9 nM | CNC(=N)NCCC[C@H](NC(=O)[C@H](CC(C)C)NC(=O)NNC(=O)[C@H](Cc1ccccc1)NC(=O)[C@@H](NC(=O)[C@H](CC(N)=O)NC(=O)CN(C)C(=O)[C@@H](Cc1ccc(O)cc1)NC(C)=O)[C@@H](C)O)C(=O)N[C@@H](Cc1c[nH]c2ccccc12)C(N)=O (Ac-[dY][Sar]NTF[azaGly]L[Arg(Me)]W-NH2) |  |
| 4.8 nM | 1.4 nM | CNC(=N)NCCC[C@H](NC(=O)[C@H](CC(C)C)NC(=O)NNC(=O)[C@H](Cc1cccc(F)c1)NC(=O)[C@@H](NC(=O)[C@H](CC(N)=O)NC(=O)[C@@H](Cc1c[nH]c2ccccc12)NC(=O)[C@@H](Cc1ccc(O)cc1)NC(C)=O)[C@@H](C)O)C(=O)N[C@@H](Cc1c[nH]c2ccccc12)C(N)=O (Ac-[dY][dW]NT[Phe(3-F)][azaGly]L[Arg(Me)]W-NH2) |  |
